Data set [1] is filed under the species Homo sapiens. The experiment in a line: Selectivity index, ratio of IC50 for recombinant human MAO-A expressed in baculovirus infected High 5 insect cells to IC50 for recombinant human MAO-B expressed in baculovirus infected High 5 insect cells. In outline:
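Recombinant human MAO-A or MAO-B (7.5 µg/mL) with kynuramine substrate in 100 mM potassium phosphate pH 7.4 (KCl-isotonic), <4% DMSO, 30 min at 37 °C. Stopped with 2 N NaOH. Single-point inhibition at 10 µM. IC50 from six-concentration sigmoidal curves, triplicate. SI = IC50(MAO-A)/IC50(MAO-B).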

A short description of data set [2]: Inhibition of Cu2+-mediated aggregation of amyloid beta (1-42) (unknown origin) at 25 uM after 24 hrs by thioflavin T fluorescence-based fluorimetric method relative to control. It counts as functional. The gist of the method: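 HFIP-pretreated Aβ1-42 (25 µM) was incubated with Cu2+ (25 µM), with or without compound (25 µM final), in 20 mM HEPES/150 mM NaCl pH 6.6 at 37 °C for 24 h. 5 µM ThT in 50 mM glycine-NaOH pH 8.5 was then added. Fluorescence was read at ex 446/em 490 nm. Percent inhibition was taken versus no-inhibitor control after background subtraction, in triplicate.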

For data set [3], the target named is T1, Amine oxidase [flavin-containing] B (Homo sapiens, UniProt P27338).
T1 sequence (P27338 whole entry): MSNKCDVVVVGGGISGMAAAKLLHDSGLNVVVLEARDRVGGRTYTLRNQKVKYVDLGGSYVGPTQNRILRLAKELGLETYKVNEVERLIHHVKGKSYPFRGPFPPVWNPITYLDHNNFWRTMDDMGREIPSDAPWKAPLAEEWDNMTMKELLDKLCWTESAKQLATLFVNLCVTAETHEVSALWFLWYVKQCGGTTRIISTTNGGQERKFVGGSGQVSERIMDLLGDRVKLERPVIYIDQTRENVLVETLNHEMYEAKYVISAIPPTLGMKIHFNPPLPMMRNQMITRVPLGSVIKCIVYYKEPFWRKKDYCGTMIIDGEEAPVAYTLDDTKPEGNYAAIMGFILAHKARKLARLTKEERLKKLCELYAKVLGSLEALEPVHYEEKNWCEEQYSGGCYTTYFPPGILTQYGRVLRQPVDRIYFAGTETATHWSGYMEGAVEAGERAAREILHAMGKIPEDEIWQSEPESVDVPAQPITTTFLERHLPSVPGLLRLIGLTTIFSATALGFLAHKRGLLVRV
The experiment in a line: Inhibition of recombinant human MAO-B expressed in baculovirus infected High 5 insect cells using kynuramine as substrate incubated for 30 mins by spectrofluorometric method. The class given is cell-based.

Data set [4] is described as follows: Inhibition of rat serum BuChE at 50 uM using butyrylthiocholine iodide as substrate incubated for 15 mins by Ellman's method relative to control. The conditions noted are these: 0.25 h. The gist of the method:
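Ellman method with 25% rat serum as BuChE source, butyrylthiocholine iodide 1 mmol/L, phosphate buffer pH 7.4, absorbance at 405 nm. Compounds tested at 50 µM. […] Triplicate wells.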

Data set [5] concerns the target T2, Amine oxidase [flavin-containing] A (Homo sapiens, UniProt P21397).
T2 sequence (P21397 whole entry): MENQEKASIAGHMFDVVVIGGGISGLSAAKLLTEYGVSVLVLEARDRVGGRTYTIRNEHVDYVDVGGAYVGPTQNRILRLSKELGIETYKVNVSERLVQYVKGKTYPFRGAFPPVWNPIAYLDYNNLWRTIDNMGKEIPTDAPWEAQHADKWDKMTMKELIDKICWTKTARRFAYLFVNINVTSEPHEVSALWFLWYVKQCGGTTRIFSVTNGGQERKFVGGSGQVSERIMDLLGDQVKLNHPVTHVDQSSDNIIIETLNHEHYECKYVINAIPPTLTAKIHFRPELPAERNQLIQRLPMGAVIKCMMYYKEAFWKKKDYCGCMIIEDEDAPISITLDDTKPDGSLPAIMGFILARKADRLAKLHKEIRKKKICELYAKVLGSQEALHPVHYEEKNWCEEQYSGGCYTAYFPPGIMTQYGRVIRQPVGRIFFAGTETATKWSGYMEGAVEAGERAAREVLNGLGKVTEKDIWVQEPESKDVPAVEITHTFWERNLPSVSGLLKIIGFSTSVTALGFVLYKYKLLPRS
The experiment in a line: Inhibition of recombinant human MAO-A expressed in baculovirus infected High 5 insect cells using kynuramine as substrate incubated for 30 mins by spectrofluorometric method.

Data set [6] deals with Acetylcholinesterase (Electrophorus electricus, UniProt O42275). Put plainly: Inhibition of electric eel AChE using acetylthiocholine iodide as substrate incubated for 15 mins by Ellman's method. The gist of the method:
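Ellman spectrophotometric assay: electric eel AChE 0.05 U/mL final, acetylthiocholine iodide 1 mmol/L, phosphate buffer pH 8.0, range of compound concentrations.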
A general note: Ellman's reagent forms a yellow product with free thiols.

Data set [7] is described as follows: Antioxidant activity assessed as trolox equivalents of AAPH radical scavenging activity at 5 uM preincubated for 15 mins followed by AAPH addition measured every 60 sec for 90 mins by ORAC-FL assay. The class given is functional. The gist of the method:
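Peroxyl radicals generated by AAPH (12 mM final) at 37 °C in phosphate buffer pH 7.4 with fluorescein (150 nM final). Sample and fluorescein were preincubated 15 min before AAPH addition. Fluorescence (ex 485/em 535 nm) was read every 60 s for 90 min.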

Data set [8] addresses Amyloid-beta precursor protein (Homo sapiens) (UniProt P05067). Put plainly: Inhibition of self-induced aggregation of amyloid beta (1-42) (unknown origin) at 25 uM after 24 hrs by thioflavin T fluorescence-based fluorimetric method relative to control. In outline:
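Aβ1-42 was pretreated in HFIP, dried and stocked in DMSO. Aβ1-42 (25 µM final) was incubated with compound (25 µM final) in 50 mM phosphate buffer pH 7.4 at 37 °C for 24 h. 5 µM ThT in 50 mM glycine-NaOH pH 8.5 was then added. Fluorescence was read at ex 446/em 490 nm. Inhibition = (1−IFi/IFc)×100 after background subtraction, in triplicate.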

The nature of data set [9]: Metal chelating activity assessed as compound-Al3+ complex formation by measuring shift in maximum absorption wavelength at 37.5 uM after 30 mins by UV-vis spectrophotometric method. It counts as physicochemical. Conditions: 0.5 h. The gist of the method:
(§1)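 Difference UV-vis spectra (200-600 nm) of compound and metal salt (CuCl2 or AlCl3), each 37.5 µM final, after 30 min at room temperature. Spectra of metal alone and compound alone were subtracted from the mixture spectrum.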

The target in data set [10] is T1, Amine oxidase [flavin-containing] B. Put plainly: Potency index, ratio of rasagiline IC50 to compound IC50 for recombinant human MAO-B expressed in baculovirus infected High 5 insect cells.
The target is the same in data set [11]. The experiment in a line: Potency index, ratio of iproniazid IC50 to compound IC50 for recombinant human MAO-B expressed in baculovirus infected High 5 insect cells.
The nature of data set [12]: Permeability of compound at 100 ug/ml after 18 hrs by PAMPA. It counts as ADME. The conditions noted are these: read-out: permeability. In general terms: PAMPA measures passive passage across an artificial lipid membrane.
Data set [13] in a line: Metal chelating activity assessed as mole fraction of compound required to show 1:1 stoichiometry for Cu2+-compound complex at 37.5 uM after 30 mins by UV-vis spectrophotometric method. It counts as physicochemical. Conditions: 0.5 h. The gist of the method: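 Molar ratio method: a methanol solution of compound (37.5 µM final) was titrated with CuCl2 (3.75-150 µM final). Absorbance at 474 nm was taken after subtracting CuCl2 and compound spectra and plotted against the compound mole fraction. The intersection of the linear segments gave the stoichiometry.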

The target of data set [14] is Acetylcholinesterase (Electrophorus electricus) (UniProt O42275). The experiment in a line: Mixed-type inhibition of electric eel AChE at 2.5 to 10 uM using varying levels of acetylthiocholine iodide as substrate preincubated for 15 mins followed by substrate addition by Lineweaver-Burk plot analysis. In outline: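 Kinetics with EeAChE in 0.1 M phosphate pH 8.0 with DTNB. Three inhibitor concentrations preincubated with enzyme 15 min at 37 °C, then acetylthiocholine added at 0.1–0.4 mM. Read at 412 nm. Weighted least-squares Lineweaver–Burk plots; slopes replotted against inhibitor concentration. No-inhibitor controls run in parallel.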

Data set [15] deals with T2, Amine oxidase [flavin-containing] A. Put plainly: Inhibition of recombinant human MAO-A expressed in baculovirus infected High 5 insect cells at 10 uM using kynuramine as substrate incubated for 30 mins by spectrofluorometric method relative to control. The conditions noted are these: 0.5 h. In outline:
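Recombinant human MAO-A or MAO-B (7.5 µg/mL) with kynuramine substrate in 100 mM potassium phosphate pH 7.4 (KCl-isotonic), <4% DMSO, 30 min at 37 °C. Stopped with 2 N NaOH. 4-Hydroxyquinoline was measured fluorometrically (ex 310/em 400 nm) against a calibration curve. Single-point inhibition at 10 µM. IC50 from six-concentration sigmoidal curves, triplicate. SI = IC50(MAO-A)/IC50(MAO-B).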

Data set [16] is described as follows: Metal chelating activity assessed as compound-Cu2+ complex formation by measuring shift in maximum absorption wavelength at 37.5 uM after 30 mins by UV-vis spectrophotometric method. The class given is physicochemical. Conditions: 0.5 h. In outline: as §1
The nature of data set [17]: Inhibition of rat serum BuChE using butyrylthiocholine iodide as substrate incubated for 15 mins by Ellman's method. In outline: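 Rat serum BuChE (25% serum) by Ellman method, butyrylthiocholine iodide 1 mmol/L, phosphate buffer pH 7.4, read at 405 nm. Compound concentrations varied, each in triplicate.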

From ChEMBL document CHEMBL3875206, “Design, synthesis and biological evaluation of 4'-aminochalcone-rivastigmine hybrids as multifunctional agents for the treatment of Alzheimer's disease” (Bioorg Med Chem, 2017) come the findings set out here.

Molecules are shown by their SMILES. pIC50: −log10 of the molar value. Calls of active or inactive are those of the source. The rule behind the calls is not given here.

The term inhibition denotes the change of the read-out against control, counted positive when it falls. As a reminder, the pIC50 is the IC50 on a negative log10 scale, so that one unit is a factor of ten.

Sequence of Amyloid-beta precursor protein (Homo sapiens) (P05067 whole entry): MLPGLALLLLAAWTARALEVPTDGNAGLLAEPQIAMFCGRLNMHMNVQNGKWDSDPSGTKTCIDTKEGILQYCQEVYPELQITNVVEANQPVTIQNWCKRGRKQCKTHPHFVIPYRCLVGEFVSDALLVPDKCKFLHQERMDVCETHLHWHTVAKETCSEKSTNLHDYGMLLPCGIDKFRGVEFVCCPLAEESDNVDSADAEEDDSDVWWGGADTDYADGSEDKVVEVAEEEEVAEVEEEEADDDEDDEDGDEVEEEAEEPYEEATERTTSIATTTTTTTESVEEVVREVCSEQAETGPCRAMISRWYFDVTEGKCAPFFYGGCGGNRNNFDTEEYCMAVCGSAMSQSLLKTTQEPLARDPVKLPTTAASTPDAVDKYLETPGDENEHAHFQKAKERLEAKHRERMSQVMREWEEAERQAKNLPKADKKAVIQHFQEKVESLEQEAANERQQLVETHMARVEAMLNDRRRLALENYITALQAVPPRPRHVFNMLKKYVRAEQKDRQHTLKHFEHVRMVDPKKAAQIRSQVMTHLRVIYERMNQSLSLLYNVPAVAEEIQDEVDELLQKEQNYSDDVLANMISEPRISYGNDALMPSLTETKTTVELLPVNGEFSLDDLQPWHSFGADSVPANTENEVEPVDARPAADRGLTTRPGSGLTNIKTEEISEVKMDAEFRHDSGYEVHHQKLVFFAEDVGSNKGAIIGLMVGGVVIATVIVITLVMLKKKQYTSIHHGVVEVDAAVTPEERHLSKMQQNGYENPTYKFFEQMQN
Sequence of Acetylcholinesterase (O42275 whole entry): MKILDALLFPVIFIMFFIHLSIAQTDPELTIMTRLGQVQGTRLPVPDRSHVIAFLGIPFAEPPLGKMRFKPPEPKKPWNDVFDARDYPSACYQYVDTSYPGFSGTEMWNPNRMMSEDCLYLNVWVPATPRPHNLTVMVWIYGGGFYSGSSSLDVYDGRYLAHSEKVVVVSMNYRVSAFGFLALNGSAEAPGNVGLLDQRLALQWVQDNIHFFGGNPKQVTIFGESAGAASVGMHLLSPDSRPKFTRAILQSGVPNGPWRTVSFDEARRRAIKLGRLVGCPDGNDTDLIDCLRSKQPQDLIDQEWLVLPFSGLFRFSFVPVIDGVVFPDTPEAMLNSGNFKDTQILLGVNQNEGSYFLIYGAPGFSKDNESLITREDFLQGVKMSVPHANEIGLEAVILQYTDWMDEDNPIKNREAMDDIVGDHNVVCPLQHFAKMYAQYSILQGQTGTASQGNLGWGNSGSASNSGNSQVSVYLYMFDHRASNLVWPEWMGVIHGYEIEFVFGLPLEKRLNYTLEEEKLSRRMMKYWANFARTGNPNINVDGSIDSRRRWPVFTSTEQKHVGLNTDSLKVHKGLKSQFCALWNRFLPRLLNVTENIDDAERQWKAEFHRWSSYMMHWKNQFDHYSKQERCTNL
Sequence of Acetylcholinesterase (Electrophorus electricus) (O42275 24-633 limits assumed): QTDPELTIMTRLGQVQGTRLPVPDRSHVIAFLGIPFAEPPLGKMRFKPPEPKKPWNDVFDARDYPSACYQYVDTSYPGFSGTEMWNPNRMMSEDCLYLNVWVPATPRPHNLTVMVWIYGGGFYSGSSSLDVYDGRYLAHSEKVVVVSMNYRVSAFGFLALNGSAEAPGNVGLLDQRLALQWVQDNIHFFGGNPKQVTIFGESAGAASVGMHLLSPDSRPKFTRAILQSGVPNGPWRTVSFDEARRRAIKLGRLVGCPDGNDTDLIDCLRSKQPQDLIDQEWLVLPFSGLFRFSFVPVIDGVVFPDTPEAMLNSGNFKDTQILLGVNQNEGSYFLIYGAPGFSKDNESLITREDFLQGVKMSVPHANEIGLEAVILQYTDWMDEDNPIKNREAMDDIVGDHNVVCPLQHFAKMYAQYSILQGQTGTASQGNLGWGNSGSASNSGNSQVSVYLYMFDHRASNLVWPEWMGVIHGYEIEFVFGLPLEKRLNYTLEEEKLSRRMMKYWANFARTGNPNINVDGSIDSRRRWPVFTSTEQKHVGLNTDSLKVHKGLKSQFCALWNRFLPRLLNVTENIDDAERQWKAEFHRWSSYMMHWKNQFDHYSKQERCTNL

In the case of `CN(C)c1ccc(/C=C/C(=O)c2ccc(O)cc2O)cc1`, the Ratio IC50 in data set [1] came to 13.4. For the same compound, the inhibition came out at 60.1% in data set [2] and 77.7% in data set [8]. Also, the negative-log IC50 (pIC50) in data set [3] is 6.51; in data set [5], 5.39; in data set [6], 4.11. Moreover, the “inhibition (INH)” value in data set [4] is reported as less than 10%. In data set [7], the Activity was 2 µMequiv/µM.
Regarding `CN(C)c1ccc(/C=C/C(=O)c2ccc(OC(=O)N3CCCC3)cc2O)cc1`, the Activity result is “Active” in data set [9], 0.98 molar ratio in data set [13], “Active” in data set [16] and 2.83 µMequiv/µM in data set [7]. Further, the “Ratio IC50” value in [10] is on record as 2; in data set [11] it was more than 26.7. Further, the inhibition was 79.7% in [2] and 89.5% in [8]. The Papp at 18 h, 100 ug/ml in data set [12] turned out to be 7.03 ×10⁻⁶ cm/s. Also, the pIC50 is 6.54 in data set [3] and 5.31 in data set [6]. In [14], the inhibition result was “Active”. In addition, the inhibition at 10 µM in [15] was 12.8%. Moreover, the “inhibition (INH)” value in data set [4] is less than 10%.
`CCN(C)C(=O)Oc1cccc([C@H](C)N(C)C)c1` [RIVASTIGMINE] gave a pIC50 in data set [17] of 5.54.
With `CN(C)C(=O)Oc1ccc(C(=O)/C=C/c2ccc(N(C)C)cc2)c(O)c1`, the Ratio IC50 in data set [1] was determined as 4.11. The values for the inhibition in [2] and in [8] were 77.9% and 90.8%, respectively. Besides, the pIC50 in data set [3] was 5.61; in data set [5], 4.99; in data set [6] it was 4.49. Also, the “inhibition (INH)” value in data set [4] is less than 10%. Besides, the Activity in [7] was 2.62 µMequiv/µM.
